This series can be described thus: Toxicity liver stage against HepG2, at 10uM. The class given is cell-based. Details: test concentration 10 uM, cell line HepG2-A16-CD81EGFP. Particulars: human, HepG2-A16-CD81EGFP cells; read-out: INHIBITION
The essentials:
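Uninfected HepG2-A16-CD81EGFP cells, 3 × 10^3 per well, 1536-well, plated on prespotted compound at 10 μM final, parasite-free screening media added to match infected plates; puromycin 10 μM positive, DMSO 0.5% negative; run in parallel with 48 h PbLuc assay at 37 °C, 5% CO2; viability by CellTiter-Glo luminescence, normalized to controls.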
As to `O=C1CO[C@H]2CN(Cc3cccnc3)C[C@H]2N1`, the cytotoxicity at 10 µM is -4%.
The value for `O=S(=O)(Cc1ccccc1)NC[C@H]1Cn2ccnc2CO1` was 6.88%; that for `Cn1nc(-c2ccccc2)c(Br)c1C(=O)O` was -48.3%; that for `Cc1n[nH]c2c1C(c1cccnc1)SCC(=O)N2` (centres undefined) was -7.46%.
Under `Cc1nc(C(=O)N2CCN(S(=O)(=O)N(C)C)CC2)c(-c2ccccc2)s1` stands 3.67%; under `COc1ccc(N2CCN(C(=O)COc3nccc(C)n3)CC2)cc1`, -6.16%.
The value for `CC(C)Oc1ccc(C(=O)N2CCCSCC2CN(C)C)cc1` (centres undefined) was 9.9%; that for `COC(CNC(=O)C1CCN(S(C)(=O)=O)CC1)c1ccc(C)s1` (centres undefined) was -0.0506%; that for `O=C(Nc1cccnc1)c1nn(C2CCS(=O)(=O)C2)c2c1CCCC2` (centres undefined) was 7.41%.
For the compound `COc1ccc(C2CC(=O)Nc3nc(N4CCOCC4)sc32)c(OC)c1` (centres undefined), the cytotoxicity at 10 µM is 53.8%.
The value for `Cc1nc2[nH]cnc(NCCN3CCOCC3)c-2n1` was 3.22%; that for `Cc1cc(C)nc(C2CCN(c3ccncn3)C2)n1` (centres undefined) was -0.419%.
As for `CC(=O)Nc1nc(C2CCN(C(=O)C3CCC3)CC2)cs1`, the cytotoxicity at 10 µM is -2.36%.
Under `COCC(=O)N1CCCC(c2cccc(-n3ccnc3)n2)C1` (centres undefined) stands -9.69%; under `O=C(N1CCCCC1)N1CCCC1c1nnc2n1CCNC2` (centres undefined), 13.6%.
Under `CN1CCN(C(=O)CCC(=O)c2cccs2)Cc2ccccc21` stands -57.8%; under `COc1c(C(=O)NC(C)CC(=O)c2cccs2)c(C)nn1C` (centres undefined), -10.1%; under `Cc1csc(CCNC(=O)N2CCC(C(N)=O)CC2)n1`, -2.71%.
As for `CC1CCCN(C(=O)c2ccc(N(C)Cc3cnn(C)c3)nc2)C1` (centres undefined), the cytotoxicity at 10 µM worked out at 2.22%.
Take `CSCCc1ccc(NC(=O)NC(C)Cn2cncn2)cc1` (centres undefined): the cytotoxicity at 10 µM is 2.56%.
`CC(NC(=O)Cc1ccon1)c1ccc(OCC2CC2)c(F)c1` (centres undefined): the cytotoxicity at 10 µM came out at 5.47%.
Take `CC(C)c1ncncc1C(=O)NCCN1CCCCC1C` (centres undefined): the cytotoxicity at 10 µM is -6.06%.
For `CSCC(CCO)NC(=O)Nc1ccc(C)cc1Br` (centres undefined), the cytotoxicity at 10 µM was -11.8%.
Regarding `CNc1cc(N2CCCC2CNCc2cccs2)ncn1` (centres undefined), the cytotoxicity at 10 µM was -12.3%.
Take `CCN(CC)Cc1ccc(C(=O)NC2CCc3cc(Br)ccc32)o1` (centres undefined): the cytotoxicity at 10 µM is -3.3%.
For the compound `COc1ccccc1-c1cc(NC(=O)CCC2CCCO2)[nH]n1` (centres undefined), the cytotoxicity at 10 µM is -0.394%.
Take `CCn1nc2c(cc1=O)CN(Cc1ccc(-n3cccn3)cc1)CC2`: the cytotoxicity at 10 µM was -134%.
The value for `Cc1cnn(C2CN(CC(O)Cn3cccn3)C2)c1` (centres undefined) was 9.12%; that for `Cc1ccc(C)c(CS(=O)(=O)CC(=O)Nc2ccc(F)cc2F)c1` was 3.28%; that for `COc1cc(OC)c(CNC(=O)NCC(=O)N(C)C)c(OC)c1` was 3.27%.
On to `CCOC(C)c1noc(CN(C)C(=O)C2C(C)(C)C2(C)C)n1` (centres undefined), for which the cytotoxicity at 10 µM was 9.5%.
For the compound `CC(C)COC(C)C(=O)NCCNC(=O)C(C)C` (centres undefined), the cytotoxicity at 10 µM is -15.2%.
On to `Cc1cc(C)n(Cc2ccc(C(=O)NCCN3CCOCC3)cc2)n1`, for which the cytotoxicity at 10 µM is -14.8%.
Under `CCc1nnc2n1CCN(C(=O)c1cnc3ccccc3n1)C2` stands -7.7%.
As for `COCCN1CC[C@@H]2OC[C@H](C(=O)N(C)Cc3ccccn3)C[C@@H]2C1`, the cytotoxicity at 10 µM is -98.5%.
As for `O=C1CO[C@@H]2CNC[C@H]2N1CC1CC1`, the cytotoxicity at 10 µM was -95.7%.
Consider `Cc1ncsc1CN1C[C@@H]2CN(S(C)(=O)=O)CCO[C@@H]2C1`, for which the cytotoxicity at 10 µM was -105%.
Under `Cn1cc(CN2C[C@@H]3CCC[C@@H](OCc4cccnc4)[C@@H]3C2)cn1` stands -107%; under `CS(=O)(=O)N1C[C@@H](NC(=O)c2ccno2)[C@@H]2OCCC[C@@H]21`, -108%; under `CN(C)Cc1cnc2n1CCN(C(=O)C1CC=CC1)CC2`, -81.3%.
Turning to `Cc1ccc2c(c1)C1(CCN(C(N)=O)CC1)CN2C(=O)N(C)C`, the cytotoxicity at 10 µM was -79.1%.
The value for `COCCNC(=O)c1cc2c(c3ccccc3n2C)n1C(=O)N(C)C` was -72.6%.
Consider `Cc1cc(C(=O)N2CC[C@@H]3CN(S(C)(=O)=O)CCO[C@@H]3C2)c(C)o1`, for which the cytotoxicity at 10 µM was determined as 3.52%.
Under `CS(=O)(=O)N1CCC2(CC1)CC(CC(=O)NC1CC1)c1ccccc12` (centres undefined) stands -0.105%.
For the compound `Cc1[nH]c2ccccc2c1-c1ccnc(N[C@@H](CO)C(C)C)n1`, the cytotoxicity at 10 µM is -4.19%.
The value for `CCN(Cc1nc(COC)no1)Cc1ccccc1OCC(=O)O` was -51.6%; that for `Cc1ccnc(CC(C)N(C)c2cc(C3CCNCC3)nc(C)n2)c1` (centres undefined) was -46.2%.
Under `Cc1ccc(CN2C[C@H]3C(=O)N(CC4CC4)C[C@@]3(C(=O)O)C2)c(F)c1F` stands 7.47%; under `CCc1nc(NC(=O)NCCc2scnc2C)nn1C`, 0.102%; under `C[C@@H]1CC[C@@H](C)N1C(=O)c1cc(COc2ccccc2)[nH]n1`, 4.82%.
As for `CC(C)N1CCC(CC(=O)NC(C(=O)O)c2cccc(F)c2)CC1` (centres undefined), the cytotoxicity at 10 µM was -0.114%.
`c1ccc(CCN2CCN(C3CCOC4(CCOCC4)C3)CC2)cc1` (centres undefined): the cytotoxicity at 10 µM is -3.79%.
Take `CCN(CCN1CCOCC1)C(=O)c1cccnc1`: the cytotoxicity at 10 µM was found to be 7.42%.
The value for `Cc1cc(NCCNc2cccnc2)nc(N)n1` was -5.86%.
The value for `COc1ccc(CN2CCN(C(=O)N(C)C)[C@@H]3CS(=O)(=O)C[C@@H]32)cc1F` was 1.24%; that for `CC(C)(N)C(=O)N1CCCC(C(=O)c2ccc(C(C)(C)C)cc2)C1` (centres undefined) was -1.1%; that for `CCc1ccc(C(=O)N2CCC(O)(CN3CCOCC3)C(C)(C)C2)[nH]1` (centres undefined) was 0.542%.
The value for `COCCOC(=O)N1CCn2nc(CN(C)Cc3nccs3)cc2C1` was 1.32%; that for `Cc1cc(-c2nn(C)c(Cl)c2CN2CC[C@H](CO)[C@@H](O)C2)no1` was 2.45%; that for `Cc1ccn2cc(C(=O)N3CCCC(Cn4cc(CO)nn4)C3)nc2c1` (centres undefined) was 2.41%.
For `CC(C)CCn1c(=O)n(CCn2cccc2)c2cc(C(=O)O)cnc21`, the cytotoxicity at 10 µM is -2.95%.
In the case of `Cc1ccc(CN2CCN(Cc3ccncc3)[C@@H]3CS(=O)(=O)C[C@@H]32)cc1`, the cytotoxicity at 10 µM stood at 6.86%.
The value for `Cc1[nH]c2c(C)ccc(C)c2c1CC(=O)NCCCNc1cccnc1` was 0.0773%; that for `CCN(CC)S(=O)(=O)N1CCCC(c2ccc(C(=O)O)cc2)C1` (centres undefined) was -7.27%.
For `CN(C)S(=O)(=O)N1CCC2(CCCN(Cc3ccc(F)cc3)C2=O)C1` (centres undefined), the cytotoxicity at 10 µM is -9.67%.
On to `CC(C)NS(=O)(=O)c1cc(C(=O)O)cc(-c2ccccc2CN(C)C)c1`, for which the cytotoxicity at 10 µM is 6.41%.
Take `CC(CN1CCCC1)C(=O)N1CCC(c2nccn2CC2CC2)CC1` (centres undefined): the cytotoxicity at 10 µM is -26.3%.
`Cc1cc2cc(C(=O)N[C@@H]3CC[C@@H](N4CCOCC4)[C@@H]3O)ccc2o1`: the cytotoxicity at 10 µM was -1.85%.
Regarding `O=C1NCC2(CCCN(Cc3ccccc3F)C2)Oc2ccccc21` (centres undefined), the cytotoxicity at 10 µM is 6.12%.
The value for `CN(Cc1ccccn1)C(=O)c1nc(S(C)(=O)=O)n2ccccc12` was -8.01%.
The value for `CCn1ccnc1CN1CCN(C(C)C(=O)NC2CCCC2)CC1` (centres undefined) was -4.86%; that for `Fc1cccc(CN2CCN(Cc3cscn3)CC2)c1` was -0.612%.
On to `CN1CCN(c2cc(N3CCCC3CO)ncn2)Cc2ccccc21` (centres undefined), for which the cytotoxicity at 10 µM was -5.22%.
Under `CCc1ncc2c(n1)CN(Cc1nc(-c3ccsc3)oc1C)CC2` stands -8.6%; under `O=C(Nc1cccc(CNCc2cccs2)c1)C1CCCC1`, -4.59%; under `Cn1ccnc1CN1CCN(c2ccc(C#N)cn2)CC1`, -4.2%.
Under `CCCOc1cccc(CNC(=O)CN2CCN(C)CC2C)c1` (centres undefined) stands -7.57%; under `Cn1cnc(S(=O)(=O)NCCN2CCCCCC2=O)c1Cl`, -14.2%; under `CC(C)C(C(=O)N1CCC(N(C)c2cccnn2)CC1)n1cncn1` (centres undefined), -7.44%.
On to `CCN1CCC(CNC(=O)C2(c3cccc(C)c3)CC2)C1` (centres undefined), for which the cytotoxicity at 10 µM came out at 1.42%.
As for `Cc1cnn(C2CCCN(C(=O)C3=NN(C)C(=O)CC3)C2)c1` (centres undefined), the cytotoxicity at 10 µM was -3.71%.
The value for `O=C(c1cccc2cccnc12)N1CCCN(c2cccnn2)CC1` was -3.2%; that for `Cc1ccc(CN(Cc2ccccn2)C2CC(C)(C)NC(C)(C)C2)s1` was 2.7%.
As for `O=C(NCc1ccco1)[C@@H]1CCO[C@@H]2CCN(c3ncccn3)C[C@@H]21`, the cytotoxicity at 10 µM is -68.3%.
`CCN1C[C@H]2C3(CCN(C(C)=O)CC3)CC[C@@]2(C(=O)N(C)C)C1`: the cytotoxicity at 10 µM was -104%.
In the case of `CC(C)CNC(=O)[C@H]1CCS(=O)(=O)[C@@H]2CN(Cc3cccc(Cl)c3)C[C@H]12`, the cytotoxicity at 10 µM is -7.06%.
As for `c1ncn(Cc2cnc3n2CCN(Cc2ccsc2)CC3)n1`, the cytotoxicity at 10 µM was determined as 6.2%.
Take `Brc1ccc(CNCc2nnc3n2CCC3)s1`: the cytotoxicity at 10 µM was -4.2%.
On to `CCO[C@@H]1CCN(C(=O)c2ccc[nH]2)[C@@H]1Cc1cccnc1`, for which the cytotoxicity at 10 µM was -80.2%.
The value for `O=C1CCC2(CCCN(Cc3nccs3)C2)N1CC1CC1` (centres undefined) was -68.4%; that for `O=C1COC2(CCN(CC3CC3)CC2)CN1c1ccccc1` was -14.6%.
The value for `O=C(C1CC1)N1CCOC2(CCNCC2)C1` was -112%; that for `Cc1ccc(C(=O)N2CCC3(CCCN(c4ncc(F)cn4)C3)C2)cn1` (centres undefined) was -106%; that for `CCN1CCN(c2nc3cn(-c4cnn(CC)c4)c(=O)c-3c[nH]2)CC1` was 4.01%.

The values are drawn from ChEMBL document CHEMBL4513216, “Probing the Open Global Health Chemical Diversity Library for Multistage-Active Starting Points for Next-Generation Antimalarials” (ACS Infect Dis, 2020).
